Screening results (PubChem)
Only some compounds are listed: those with a hit (about 4.2% of all), similar ones and a draw of the others.
Fh CTSL1 inh – counter-screen for PFM18AAP inhibitors: inhibitors of F. hepatica cathepsin L1; recombinant F. hepatica cathepsin L1, Z-Leu-Arg-MCA fluorescence; inhibition, % at 5.96 µM; 300,000 compounds, 0.49% hits;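 active means inhibition above the mean of all tested compounds plus 3 SD, set per screening campaign, cut at about 17% in these data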
GAA850 FXN act – frataxin GAA850 promoter activation. activation, % at 6 µM. HEK293 lucGAA850 FXN promoter luciferase reporter, 24 h; percent of 10 µM SAHA response. 360,000 compounds, 0.56% hits. AID 540364;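 active means activation above the average of all compounds screened plus 3 SD, cutoff fixed separately per campaign, cut at about 7.5% in these data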
PfM18AAP inh – blocks P. falciparum M18 aspartyl aminopeptidase; recombinant PfM18AAP, H-Glu-NHMec fluorogenic cleavage; inhibition, % at 7.35 µM; 290,000 compounds, 1.2% hits; AID 1822;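 active means inhibition above the campaign mean inhibition over all tested compounds plus 3 SD, cut at about 28% in these data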
HDAC3 inh – human HDAC3 inhibition. O15379. recombinant HDAC3, fluorogenic peptide/trypsin coupled, fluorescence. inhibition, % at 8.3 µM. 320,000 compounds, 0.15% hits; in the data active means inhibition above about 26%, passing the limit was not always enough
Target sequence (O15379 whole entry, looked up): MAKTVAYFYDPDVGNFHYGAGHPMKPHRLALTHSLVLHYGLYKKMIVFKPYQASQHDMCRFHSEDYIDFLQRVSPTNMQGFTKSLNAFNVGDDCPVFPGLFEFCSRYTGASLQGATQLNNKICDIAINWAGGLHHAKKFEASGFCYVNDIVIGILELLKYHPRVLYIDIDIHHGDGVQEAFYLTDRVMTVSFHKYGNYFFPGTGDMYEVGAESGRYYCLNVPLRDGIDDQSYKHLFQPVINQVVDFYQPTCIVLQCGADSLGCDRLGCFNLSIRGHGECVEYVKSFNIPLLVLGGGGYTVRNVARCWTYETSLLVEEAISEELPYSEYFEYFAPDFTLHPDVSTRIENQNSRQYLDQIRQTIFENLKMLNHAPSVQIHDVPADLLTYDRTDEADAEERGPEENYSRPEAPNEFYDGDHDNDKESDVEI
AHR act – activates the human aryl hydrocarbon receptor; 320,000 compounds, 2.5% hits; AHR-responsive luciferase reporter cells, luminescence; activation, % at 5 µM; P35869; in the data active means activation above about 47%
SENP1 inh – inhibitors of human SENP1 SUMO protease catalytic domain; 360,000 compounds, 0.21% hits; inhibition, % at 10 µM; Q9P0U3; recombinant SENP1 catalytic domain, CyPet-SUMO1-YPet FRET cleavage;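 active means inhibition at least 30% at 10 µM, raw YFP signal under a set limit, fluorescence ratio 0.5 to 1.5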
Target sequence (Q9P0U3 419-644 limits assumed): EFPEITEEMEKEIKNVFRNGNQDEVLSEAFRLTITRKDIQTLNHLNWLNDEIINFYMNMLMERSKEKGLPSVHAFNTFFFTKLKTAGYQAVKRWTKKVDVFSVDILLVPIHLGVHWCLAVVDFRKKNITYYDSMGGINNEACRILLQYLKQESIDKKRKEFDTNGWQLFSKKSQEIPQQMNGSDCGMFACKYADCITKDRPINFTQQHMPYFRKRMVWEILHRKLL
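Test system: human SENP1 catalytic domain; medium: Tris pH 8 buffer plus EDTA, NaCl, BME, BSA, NP40, catalase; incubation: 50 min reaction at room temperature; technique: FRET, CFP and YFP emission; controls: no-enzyme low control and enzyme-plus-DMSO high control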
Large screens that a line does not name were inactive.

CC(=O)c1ccc(OC2(C)CCN(Cc3cc4ccccc4[nH]3)C2)cc1 (centres undefined)	none (no result: Fh CTSL1 inh, PfM18AAP inh, HDAC3 inh, AHR act)
CCn1c(CNc2ccc(Cl)cc2)nnc1SCc1ccc(Cl)cc1	none
FC(F)(F)c1ccc(-n2cnc3ccccc32)nc1	AHR act 65
Cc1cccc(NC(=O)c2cc(-c3cc(C)cc(C)c3O)n[nH]2)c1	AHR act 65.5
C=CCn1cc(/C=C2\SC(N3CCOCC3)=NC2=O)c2ccccc21	AHR act 71
CC(=O)Nc1sc(C)c(C)c1C(=O)OCCOc1ccccc1	HDAC3 inh inconclusive
Cc1ccc(C(=O)Nc2nc3ccccc3c(=O)s2)cc1	PfM18AAP inh 31
CCOC(=O)c1c(Nc2ccc(Cl)cc2)sc(/C=C2\C=Nc3ccccc32)c1O	none
C=CCC[C@@H](Cc1ccc(F)cc1)C(=O)OC[C@@H](Cc1c[nH]c2ccccc12)NC(=O)[C@H](CC=C)CC(=O)N(CCO)Cc1ccccc1	HDAC3 inh 51 (no result: Fh CTSL1 inh, PfM18AAP inh)
C=CC[C@@H](CC(=O)N(CCO)Cc1ccccc1)C(=O)N[C@H](COC(=O)[C@@H](CC=C)CC(=O)OC(C)(C)C)Cc1c[nH]c2ccccc12	HDAC3 inh 50 (no result: Fh CTSL1 inh, PfM18AAP inh)
Brc1ccc(N=NNc2ccccc2)cc1	AHR act 58
CCCCN1CC(COCc2ccccc2)Oc2cccc(Oc3cc(C)c(C)c(C)c3)c2S1(=O)=O (centres undefined)	none (no result: Fh CTSL1 inh, PfM18AAP inh, HDAC3 inh, AHR act)
O=C(NCCCc1ccccc1)Nc1cccc(Cl)c1	none
Fc1ccc2cc(-c3ccsc3)ncc2c1	AHR act 51 (no result: Fh CTSL1 inh, PfM18AAP inh)
O=C(COc1cccc(Br)c1)NN=C1c2ccccc2-c2ccccc21	none (no result: HDAC3 inh)
CSCCC(NS(=O)(=O)c1ccc2c(c1)oc(=O)n2C)C(=O)NC1CCN(Cc2ccccc2)CC1 (centres undefined)	Fh CTSL1 inh 41
Cn1c2ccccc2c2c(C(=O)O)cn(C3CCCC3)c(=O)c21	Fh CTSL1 inh 18
Cc1oc2ccc(O)cc2c1C(=O)c1ccc([N+](=O)[O-])cc1	none
CN1CCSc2ccc(C(=O)NCc3ccccc3F)cc21	AHR act 78
O=C1N[C@H](Cc2ccccc2)COC(=O)[C@@H](Cc2ccc(F)cc2)CC/C=C/C[C@H]1CC(=O)N(CCO)Cc1ccccc1	HDAC3 inh 29 (no result: Fh CTSL1 inh, PfM18AAP inh)
O=C(c1ccc(Cl)c(Cl)c1)N1CCC(=O)N([C@H](COCc2ccc(Cl)cc2)Cc2ccccc2)CC1	none (no result: Fh CTSL1 inh, GAA850 FXN act, PfM18AAP inh, HDAC3 inh, AHR act)
Cc1c(Cl)cccc1NC(=S)N=Nc1c(O)n(CN2CCOCC2)c2ccccc12	AHR act 53 (no result: GAA850 FXN act)
CCOc1ccc2oc(C(=O)N3CCN(c4ccccc4OCC)CC3)c(C)c2c1	none (no result: PfM18AAP inh)
Cc1c(NC(=O)C2CC(c3cccc(Br)c3)=NO2)c(=O)n(-c2ccccc2)n1C (centres undefined)	Fh CTSL1 inh 17.0
Cc1cc2n(n1)C(c1ccccc1)Nc1ccccc1-2 (centres undefined)	none
CNC(=O)/C(C#N)=C/c1c(N2CCN(c3ccc(OC)cc3)CC2)nc2c(C)cccn2c1=O	AHR act 55
CCc1cccc(NC(=O)COC(=O)CSc2ccc(C)cc2)c1	none (no result: Fh CTSL1 inh, PfM18AAP inh, HDAC3 inh, AHR act)
COCc1cc(C)nc(SCC(=O)Nc2ccc(N3CCOCC3)cc2)c1C#N	HDAC3 inh inconclusive
O=C(CCSCc1cccc(F)c1)NCCc1ccccc1	none
CCCCn1c(N)c(N(CCC(C)C)C(=O)C2CCCC2)c(=O)[nH]c1=O	none (no result: Fh CTSL1 inh, PfM18AAP inh)
N#Cc1c(-c2cccc(Br)c2)cc(-c2cccnc2)nc1N	none
O=C(CN1C(=O)/C(=C/c2cccc(Cl)c2)SC1=S)NC1C=CS(=O)(=O)C1 (centres undefined)	PfM18AAP inh 30
COCCn1c(SCC(=O)Nc2cccc(F)c2)nc2c([nH]c3ccccc32)c1=O	AHR act 65
COc1ccccc1NC(=O)Nc1nc(CC(=O)N2CCN(c3ccccc3OC)CC2)cs1	none (no result: PfM18AAP inh)
COc1ccc2nc(N3C(=O)/C(=C/c4ccc(Cl)cc4)NC3=S)sc2c1	SENP1 inh 33.1 (no result: Fh CTSL1 inh, HDAC3 inh, AHR act)
Cc1ccc(-n2c(C)cc(/C=N/NC(N)=S)c2C)cc1	Fh CTSL1 inh 30.8
CC(=O)Nc1ccc(NC(=O)COc2ccc(S(=O)(=O)N3CCCC3)cc2)cc1	none
CC(=O)c1cccc(S(=O)(=O)NC2CCSc3ccccc32)c1 (centres undefined)	none
COc1cc(NC(=S)Nc2cccc(C)n2)cc(OC)c1OC	AHR act 69
CC(C)(C)S(=O)N1Cc2cc(C(=O)N3CCc4ccccc4C3)nc(-c3cccc(-c4cccnc4)c3)c2[C@@H]1CCO (some centres undefined)	none (no result: Fh CTSL1 inh, GAA850 FXN act, PfM18AAP inh, HDAC3 inh, AHR act)
O=C(Nc1nc2c(ccc3ccccc32)s1)c1ccco1	AHR act 66
CCCSc1ccc(C(=O)Nc2ccc(Cl)cc2)cn1	AHR act 60
Oc1ccc(/C=N/Nc2nccnc2Cl)cc1	none
CC(C)n1c(SCC(N)=O)nc2c1c(=O)n(C)c(=O)n2C	none
C/C(=N\NC(N)=O)c1ccc(-n2ccnc2)cc1	none
Cc1ccc(C(=O)CCC(=O)N2CCN(C/C=C/c3ccccc3)CC2)cc1	none (no result: Fh CTSL1 inh, PfM18AAP inh, HDAC3 inh, AHR act)
CC1CCCCC12NC(=O)N(CC(=O)NCCc1ccc(F)cc1)C2=O (centres undefined)	none (no result: Fh CTSL1 inh, PfM18AAP inh, HDAC3 inh)
COc1ccc(CSc2nncn2N)cc1Br	Fh CTSL1 inh 19
O=C(O)CCC(=O)Nc1ccccc1C(=O)NCCc1ccccc1	none
COc1cc2c(cc1NC(=O)COC(=O)[C@@H](NC(=O)c1ccccc1)C(C)C)oc1ccccc12	AHR act 49.5
O=C(Nc1c(-c2ccccc2)nc2ccccn12)c1ccccc1	none
CC(=O)Nc1ccc(N2N=C(C)C(N=Nc3ccccc3)C2=O)cc1 (centres undefined)	AHR act 50
CC(C)n1nnnc1C1c2ccccc2C(=O)N1CCOc1ccccc1 (centres undefined)	none (no result: Fh CTSL1 inh, GAA850 FXN act, PfM18AAP inh, HDAC3 inh, AHR act)
c1coc(-c2nnc(-c3ccco3)nn2)c1	Fh CTSL1 inh 22.7, PfM18AAP inh 53.8
CCOC(=O)N1CCc2cc(OC)c(OC)c3c2c1cc1cc(OC)c(OC)cc13	none (no result: Fh CTSL1 inh, PfM18AAP inh, HDAC3 inh, AHR act)
COC(=O)/C(=C\Nc1ccccc1N)c1ncc(C(F)(F)F)cc1Cl	AHR act 69
O=C(CNC(=O)C1CCCCC1)OC(C(=O)c1ccccc1)c1ccccc1 (centres undefined)	none (no result: Fh CTSL1 inh, PfM18AAP inh)
Cc1cc(/C=N/NC(N)=S)c(O)c(/C=N/NC(N)=S)c1	Fh CTSL1 inh 19.5, PfM18AAP inh 44.8
CC1CCCN(C(=O)CCNC(=O)Cn2cnc3ccccc3c2=O)C1 (centres undefined)	none
Cc1nc(N2CCN(c3ccccc3O)CC2)c2c(-c3ccccc3)csc2n1	none
COc1cccc(C(O)c2nc(-c3ccc(OC)nc3)cs2)c1 (centres undefined)	none (no result: Fh CTSL1 inh, PfM18AAP inh, HDAC3 inh, AHR act)
CCc1nnc(NC(=O)COc2ccc3c(c2)OCO3)s1	none
CCOC(=O)Nc1ccc2c(c1)N(C(=O)CCN(CC)CC)c1ccccc1S2=O (centres undefined)	Fh CTSL1 inh 17
CC(=O)C1C(=O)c2c(cccc2[N+](=O)[O-])C1=Nc1ccc(S(N)(=O)=O)cc1 (centres undefined)	PfM18AAP inh 31
COc1ccc(/C=N/NC(=S)Nc2ccccc2)cc1	PfM18AAP inh 31
Cc1nn(-c2ccccn2)c2c1-c1nc(N)ncc1CC2	AHR act 63
S=c1nccc(-c2ccc3c(c2)CCO3)[nH]1	none
